From article PMC2926617 (Nucleic Acids Research, 2010)
Where two headings read alike, the source gives them in different places. Blank lines part the entries; values can stand above or below the molecule they belong to.

B2: CarS antirepressor (natural protein, Myxococcus xanthus, UniProt Q06911 1-111, looked up)
chain: MIQDPSLIICHDVDGAPVRIGAKVKVVPHSEDGTISQRFLGQTGIVVGLVFDDPATQYPDDPLIQVLVEGLGEDLFFPEELELAPEWARNRIAQHRQAVRTGGRSSLERLP
B5: CarANt, N-terminal DNA-binding domain of CarA (domain or fragment, Myxococcus xanthus)
chain: MTLRIRTIARMTGIREATLRAWERRYGFPRPLRSEGNNYRVYSREEVEAVRRVARLIQEEGLSVSEAIAQVKTEPPRE

Assays:
[1] = biological target: T1, CarS (Myxococcus xanthus, UniProt Q06911); assay: ITC titration with CarS; type: binding
T1 sequence (Q06911 1-111): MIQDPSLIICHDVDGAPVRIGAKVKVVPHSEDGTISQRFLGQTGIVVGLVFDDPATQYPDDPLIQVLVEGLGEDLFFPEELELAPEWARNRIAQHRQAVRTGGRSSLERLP

[2] = biological target: T1, CarS; assay: Analytical gel filtration, complex formation with CarS; type: binding; details: Superdex200, pH 7.5, mixture with CarS
Method in brief: (§1)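 Superdex200 analytical size-exclusion HPLC in 50 mM phosphate pH 7.5, 2 mM β-mercaptoethanol and the required NaCl. Samples were 10–50 µM pure protein, or CarNt or CarHNt mixed with CarS or variant at equivalent concentrations. Flow was 0.4 ml/min with detection at 280, 235 and 220 nm. Peak fractions were identified by SDS–PAGE. Mr was taken from elution volume via log Mr = 7.64 – 0.209 Ve.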

[3] = biological target: P01, CarA α2 peptide (α2 segment plus the subsequent eight C-terminal residues) (Myxococcus xanthus); assay: ITC
[4] = biological target: P02, CarA α2 peptide (α2 only) (Myxococcus xanthus); assay: ITC
[5] = biological target: CHP01, CarHNt peptide equivalent to P01 (Myxococcus xanthus); assay: ITC
[6] = biological target: B5; assay: ITC
[7] = system: CarANt; assay: Analytical gel filtration, complex formation with CarANt; type: binding, Myxococcus xanthus
Method in brief: as §1

[8] = system: CarA; assay: Yeast two-hybrid interaction with CarA; type: cell-based, Myxococcus xanthus; details: 30°C
Method in brief: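 Yeast EGY48 carrying lacZ reporter pSH18-34 was cotransformed (lithium acetate) with LexA–CarA and B42–CarS or variant fusions. Equal-density cultures were spotted on galactose or glucose (basal fusion expression) plates with leucine, grown 1 day at 30°C, then overlaid with X-Gal agarose for 2–3 h (Gal) or ≥7 h (Glu). Interaction was scored by blue colour; single-hybrid cells served as controls.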

[9] = Analytical gel filtration of pure proteins; type: physicochemical; details: Superdex200, 50 mM phosphate pH 7.5, 2 mM β-mercaptoethanol
Method in brief: as §1

[10] = biological target: P01, CarA α2 peptide (α2 segment plus the subsequent eight C-terminal residues) (Myxococcus xanthus); assay: ITC; remark: listed apart in the source
[11] = biological target: P01, CarA α2 peptide (α2 segment plus the subsequent eight C-terminal residues) (Myxococcus xanthus); assay: ITC; remark: listed apart in the source
[12] = biological target: P01, CarA α2 peptide (α2 segment plus the subsequent eight C-terminal residues) (Myxococcus xanthus); assay: ITC; remark: listed apart in the source
[13] = system: CarA or CarH N-terminal domain; details: cited from earlier work
[14] = biological target: B2; assay: ITC
[15] = biological target: T1, CarS; details: cited from earlier work

Molecule: Ac-GVRVELIRAWERRYGVLTPRRTP-NH2 [CHP01]
Kd [1]: 690 ± 140 nM
ITC heat change / binding ([1]; ITC with CarS, pH 7.5): bind tightly to CarS, but with a KD somewhat higher than for P01
N (binding stoichiometry) ([1]; ITC, CarS, 25 °C, pH 7.5, 100 mM NaCl, 50 mM phosphate, 2 mM β-mercaptoethanol, 0.05% sodium azide, 20 µM CarANt or peptide titrated with 0.22 mM CarS, average of at least two independent titrations): 0.91 ± 0.01
ΔH ([1]; ITC, CarS, 25 °C, pH 7.5, 100 mM NaCl, 50 mM phosphate, average of at least two independent titrations): −7.15 ± 0.17 kcalmol^−1

Apparent Mr of complex with CarS [2]: ≈ 35 kDa
Complex formation with CarS [2]: forms a 1:1 complex
B1: CarHNt: CarH N-terminal DNA-binding domain (protein)
chain: MAERTYRINIAAELAGVRVELIRAWERRYGVLTPRRTPAGYRAYTDRDVAVLKQLKRLTDEGVAISEAAKLLPQLMEGLE
modifications: left off: H6, end not stated, cleaved

Molecule: B2
Kd [3]: 150 nM
dH [3]: -11.7 kcalmol^−1
stoichiometry N [3]: 0.93
Kd [4]: 300 nM
dH [4]: -12 kcalmol^−1
stoichiometry N [4]: 1.07
Kd [5]: 690 nM
dH [5]: -7.15 kcalmol^−1
stoichiometry N [5]: 0.91
dH [6]: -9.24 ± 0.02 kcalmol^−1
stoichiometry N [6]: 0.94 ± 0.01

B3: CarS: antirepressor of Myxococcus xanthus (protein)
chain: MIQDPSLIICHDVDGAPVRIGAKVKVVPHSEDGTISQRFLGQTGIVVGLVFDDPATQYPDDPLIQVLVEGLGEDLFFPEELELAPEWARNRIAQHRQAVRTGGRSSLERLP
modifications: left off: H6, end not stated, cleaved
Apparent Mr of complex/peak in mixture with CarANt ([7]; Superdex200, 50 mM phosphate pH 7.5, 2 mM β-mercaptoethanol, mixture with CarANt): 30 ± 2 kDa
Complex formation with CarANt ([7]; Superdex200, pH 7.5, mixture with CarANt): formed a stable 1:1 complex
Two-hybrid blue color, galactose plates ([8]; galactose plates, X-gal overlay): turned blue within two hours
Two-hybrid blue color, glucose plates ([8]; glucose plates (basal B42-fusion expression), X-gal 7–24 h): blue color
Apparent Mr of pure protein [9]: 15.1 ± 0.8 kDa

Kd [10]: 270 nM
dH [10]: -14.4 kcalmol^−1
stoichiometry N [10]: 0.89
Kd [11]: 175 nM
dH [11]: -5.7 kcalmol^−1
stoichiometry N [11]: 0.93
Kd [3]: 150 nM
dH [3]: -8.46 kcalmol^−1
stoichiometry N [3]: 0.92
Kd [4]: 490 nM
dH [4]: -7.6 kcalmol^−1
stoichiometry N [4]: 0.97
Kd [12]: 200 nM
dH [12]: -10.9 kcalmol^−1
stoichiometry N [12]: 0.89
B4: CarS1, functional truncated form of CarS (lacking the last 25 residues) (domain or fragment)
chain: MIQDPSLIICHDVDGAPVRIGAKVKVVPHSEDGTISQRFLGQTGIVVGLVFDDPATQYPDDPLIQVLVEGLGEDLFFPEELELAPE
Complex formation stoichiometry [13]: forms a 1:1 complex

Molecule: B5
Kd [14]: 12 ± 3 nM

B6: CarA R15 to A: CarA with R15 mutated to A (ref 10) (protein, UniProt Q50899 1-288, looked up, variant R15A)
HTH-type transcriptional …: MTLRIRTIARMTGIAEATLRAWERRYGFPRPLRSEGNNYRVYSREEVEAVRRVARLIQEEGLSVSEAIAQVKTEPPREQPEAERLRERFWSSVGALEGDEVTRVLDDAQTVMDVEAYCDGFLLPLLREMGVRLDVAREHLASALIRQRLRQVYDALSPAPAGPRALLACPSGDHHEGGLLVLGIHLKRKGWRVTMLGADTPAAALQGACVQVRPDVVALSFVRARAPEEFASVLEDALRACAPFPVVVGGLGAREHLKAIFSLGAQYAESSEELVAIWNQVRNAQNRP
Interaction of CarA variant with CarS [15]: CarS-binding was not impaired

B7: R20′ to A: CarA with R20 mutated to A (ref 10) (protein, UniProt Q50899 1-288, looked up, variant R20A)
HTH-type transcriptional …: MTLRIRTIARMTGIREATLAAWERRYGFPRPLRSEGNNYRVYSREEVEAVRRVARLIQEEGLSVSEAIAQVKTEPPREQPEAERLRERFWSSVGALEGDEVTRVLDDAQTVMDVEAYCDGFLLPLLREMGVRLDVAREHLASALIRQRLRQVYDALSPAPAGPRALLACPSGDHHEGGLLVLGIHLKRKGWRVTMLGADTPAAALQGACVQVRPDVVALSFVRARAPEEFASVLEDALRACAPFPVVVGGLGAREHLKAIFSLGAQYAESSEELVAIWNQVRNAQNRP
Interaction of CarA variant with CarS [15]: no apparent impairment in interactions with CarS
